The text below walks through data of PMC6144584 (SAGE Open Medicine, 2018).

This assay concerns PBMC from prostate cancer patients. In words: Ex vivo IFN-γ ELISPOT assay for immunogenicity. It is filed as cell-based, human. Particulars: positive control 10 µg/ml, 40 h. The procedure, abridged:
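Ficoll-isolated patient PBMC, 3×10^5/well in triplicate, on anti-IFN-γ-coated plates (5 μg/ml; blocked with RPMI 1640 + 5% pooled human serum, 1 h, 37°C). Phytohemagglutinin 10 µg/ml; no-peptide medium control; IL-2 20 units/ml in all wells; 40 h, 37°C. Detection: biotin anti-IFN-γ 1 µg/ml final (2 h), avidin-biotin-HRP (1 h), […]. Spots counted automatically; mean SFU/well computed; positive if ≥2× no-peptide wells.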

For the substance phytohemagglutinin, the Positivity index amounted to 57.3 (Patient 2); 197.0 (Patient 5); 154.5 (Patient 6); 131.4 (Patient 7); 186.0 (Patient 9); 253.3 (Patient 10).
